Assay [1] concerns the target Replicase polyprotein 1ab (Severe acute respiratory syndrome-related coronavirus, UniProt P0C6X7). The assay can be described thus: Inhibition of SARS coronavirus 3C-like protease pretreated for 5 mins before substrate addition by fluorimetry.
Another assay concerns the target T1, Caspase-3 (Homo sapiens) (UniProt P42574).
T1 sequence (whole entry): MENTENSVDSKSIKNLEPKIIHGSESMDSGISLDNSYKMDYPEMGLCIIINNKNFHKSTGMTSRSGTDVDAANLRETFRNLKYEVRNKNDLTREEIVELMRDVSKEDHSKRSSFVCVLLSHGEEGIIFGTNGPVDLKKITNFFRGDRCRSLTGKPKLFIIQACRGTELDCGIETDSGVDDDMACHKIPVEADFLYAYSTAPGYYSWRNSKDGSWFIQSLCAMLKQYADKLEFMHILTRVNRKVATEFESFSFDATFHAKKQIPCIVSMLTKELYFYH
The assay can be described thus: Inhibition of caspase3 (unknown origin) using Ac-DEVD-pNA as substrate at 0.5 to 256 uM after 90 mins by spectrophotometry.

Assay [2] can be described thus: Inhibition of human coronavirus HKU1 3C-like protease pretreated for 5 mins before substrate addition by fluorimetry. A digest of the protocol:
(§1)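 3CL protease (0.5-1 μM) preincubated 5 min with inhibitor (0.5-256 μM), then 35 μM fluorescent-protein substrate added; cleavage followed by fluorescence. IC50 from four-parameter logistic fit of activity versus inhibitor concentration.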

Assay [3] can be described thus: Inhibition of […] bronchitis virus 3C-like protease pretreated for 5 mins before substrate addition by fluorimetry. A digest of the protocol:
as §1

Assay [4] in a line: Inhibition of human coronavirus […] 3C-like protease pretreated for 5 mins before substrate addition by fluorimetry. On the set-up: species or system Human coronavirus 229E. The method in brief:
as §1

Assay [5] is described as follows: Inhibition of human coronavirus OC43 3C-like protease pretreated for 5 mins before substrate addition by fluorimetry. A digest of the protocol: as §1

Molecules are shown by their SMILES. Activity calls are given as the source filed them. The rule behind the calls is not given here.

The IC50 is the concentration that gives 50% inhibition. Turning to `CC(C)C[C@H](NC(=O)[C@@H](NC(=O)[C@H](C)NC(=O)[C@H](CO)NC(=O)[C@@H](NC(=O)OCc1ccccc1)[C@@H](C)O)C(C)C)C(=O)N[C@H](C#N)CCC(N)=O`, the IC50 in assay [1] is 39 µM.
On the same count and under the same terms, then `Cc1cc(C(=O)N[C@@H](C)C(=O)N[C@H](C(=O)N[C@@H](CC(C)C)C(=O)N[C@H](C#N)CCC(N)=O)C(C)C)no1`, with 49 µM.
Take `CC(C)C[C@H](NC(=O)[C@@H](NC(=O)[C@H](C)NC(=O)OCc1ccccc1)C(C)C)C(=O)N[C@H](C#N)CCC(N)=O`: on Caspase-3 (Homo sapiens), the inhibition entry is “inactive”. Further, the IC50 in assay [2], in assay [3], in assay [4] and in assay [5] was 1.3 µM each time.
